The values below come from ChEMBL document CHEMBL2331274, “SAR based design of nicotinamides as a novel class of androgen receptor antagonists for prostate cancer” (J Med Chem, 2013).

Structures are written as SMILES. The source made the active and inactive calls. The calls are words filed in the database; no cut-off is given here.

The target in series [1] is T1, Androgen receptor (Homo sapiens) (UniProt P10275).
T1 sequence (whole entry): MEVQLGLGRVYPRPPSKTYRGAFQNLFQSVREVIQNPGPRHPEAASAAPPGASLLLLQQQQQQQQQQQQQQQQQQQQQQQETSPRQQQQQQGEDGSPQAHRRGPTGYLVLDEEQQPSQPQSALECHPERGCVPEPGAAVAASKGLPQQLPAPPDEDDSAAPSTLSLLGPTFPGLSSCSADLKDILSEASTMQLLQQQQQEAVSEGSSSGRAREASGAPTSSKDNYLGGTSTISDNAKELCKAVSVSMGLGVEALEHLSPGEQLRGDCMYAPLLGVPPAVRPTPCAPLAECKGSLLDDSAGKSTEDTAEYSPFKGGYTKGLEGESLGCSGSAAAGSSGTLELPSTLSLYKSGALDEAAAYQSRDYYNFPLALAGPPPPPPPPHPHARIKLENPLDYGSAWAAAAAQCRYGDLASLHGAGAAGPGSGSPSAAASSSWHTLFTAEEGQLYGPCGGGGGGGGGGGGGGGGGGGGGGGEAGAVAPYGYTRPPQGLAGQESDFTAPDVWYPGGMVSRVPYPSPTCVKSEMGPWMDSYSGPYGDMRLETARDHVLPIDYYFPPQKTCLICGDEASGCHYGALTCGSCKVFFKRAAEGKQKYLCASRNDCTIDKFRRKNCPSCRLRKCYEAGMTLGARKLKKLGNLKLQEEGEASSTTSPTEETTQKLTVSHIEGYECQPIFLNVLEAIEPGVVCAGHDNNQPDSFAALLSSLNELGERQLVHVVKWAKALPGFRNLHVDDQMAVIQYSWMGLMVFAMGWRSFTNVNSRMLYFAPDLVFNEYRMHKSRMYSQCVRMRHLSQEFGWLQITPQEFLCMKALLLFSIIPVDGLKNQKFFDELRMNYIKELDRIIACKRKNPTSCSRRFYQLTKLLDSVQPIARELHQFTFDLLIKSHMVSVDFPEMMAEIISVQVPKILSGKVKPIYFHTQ
The experiment in a line: Inhibition of androgen receptor-mediated SRC2 coactivator recruitment in human PPC1 cells at 10 uM after 1 hr by DAPI staining-based fluorescence microscopic analysis. In kind it is cell-based. The conditions noted are these: PPC-1.

The target in series [2] is T1, Androgen receptor (Homo sapiens). Kind of series: Inhibition of androgen receptor-mediated SRC1 coactivator recruitment in human PPC1 cells at 10 uM after 1 hr by DAPI staining-based fluorescence microscopic analysis. The conditions noted are these: PPC-1. It counts as cell-based.
The target is the same in series [3]. The experiment in a line: Inhibition of DHT-induced androgen receptor-mediated GFP-AR protein nuclear translocation in human PPC1 cells at 10 uM after 1 hr by DAPI staining-based fluorescence microscopic analysis. In kind it is cell-based. The settings on record: PPC-1.
A further series relates to PPC-1. The experiment in a line: Cytotoxicity against human androgen-independent/AR-negative PPC1 cells after 3 days by MTS/PMS assay. It counts as functional, cell-based.
Series [4] in a line: (§1) Cytotoxicity against human androgen-independent/AR-positive C4-2 cells […] after 4 days by MTS/PMS assay. In kind it is functional, cell-based. The conditions noted are these: LNCaP C4-2, 96 h.
Series [5] deals with LNCaP. Kind of series: Cytotoxicity against human androgen-dependent LNCAP cells after 6 days by MTS/PMS assay. It counts as functional, cell-based. The settings on record: 144 h.
The subject of series [6] is LNCaP. The experiment in a line: Cytotoxicity against human androgen-dependent LNCAP cells at 10 uM after 7 days by MTS/PMS assay relative to control. The settings on record: for inhibition of growth at 10 µM: 168 h, read-out: GI. In kind it is functional.
Series [7] addresses T2, Androgen receptor (Mus musculus, UniProt P19091).
T2 sequence (P19091 whole entry): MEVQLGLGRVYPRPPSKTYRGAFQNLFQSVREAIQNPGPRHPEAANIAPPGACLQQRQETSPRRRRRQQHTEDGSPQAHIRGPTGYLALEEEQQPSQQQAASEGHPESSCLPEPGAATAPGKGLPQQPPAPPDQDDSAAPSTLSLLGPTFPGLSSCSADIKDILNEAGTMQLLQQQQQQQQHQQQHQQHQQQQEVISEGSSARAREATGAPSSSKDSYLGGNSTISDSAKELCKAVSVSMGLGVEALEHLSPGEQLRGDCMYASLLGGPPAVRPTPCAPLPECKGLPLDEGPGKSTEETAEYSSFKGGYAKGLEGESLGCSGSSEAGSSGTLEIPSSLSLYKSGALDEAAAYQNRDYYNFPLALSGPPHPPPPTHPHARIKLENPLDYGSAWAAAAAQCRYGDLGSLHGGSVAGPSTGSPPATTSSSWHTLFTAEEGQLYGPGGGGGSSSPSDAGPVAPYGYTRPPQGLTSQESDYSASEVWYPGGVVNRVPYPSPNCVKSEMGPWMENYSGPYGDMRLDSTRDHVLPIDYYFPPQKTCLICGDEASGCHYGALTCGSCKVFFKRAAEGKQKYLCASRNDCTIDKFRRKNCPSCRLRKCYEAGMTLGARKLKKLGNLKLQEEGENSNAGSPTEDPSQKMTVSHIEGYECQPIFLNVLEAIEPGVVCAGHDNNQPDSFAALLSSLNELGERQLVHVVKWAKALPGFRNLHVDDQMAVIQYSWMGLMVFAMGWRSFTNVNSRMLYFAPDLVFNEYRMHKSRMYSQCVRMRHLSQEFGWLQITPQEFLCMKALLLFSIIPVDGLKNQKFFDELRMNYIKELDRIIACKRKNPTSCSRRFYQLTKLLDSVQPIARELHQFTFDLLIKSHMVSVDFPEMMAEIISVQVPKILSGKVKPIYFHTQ
The experiment in a line: Displacement of [3H] ]5alpha-DHT from mouse androgen receptor expressed in monkey COS7 cells after 2 hrs by scintillation counting analysis. It counts as cell-based, COS-7.

A further series relates to MEF. Kind of series: Cytotoxicity against mouse MEF cells at 10 uM after 4 days by MTS/PMS assay. In kind it is cell-based. The settings on record: 96 h.
In series [8] the target is T3, Androgen receptor (Mus musculus) (UniProt P19091).
T3 sequence (whole entry): T2 sequence (P19091 whole entry)
The experiment in a line: Antagonist activity against mouse androgen receptor assessed as reduction of 10 nM DHT-induced transcriptional activity at 10 uM after 24 hrs by cell-based luciferase reporter gene assay relative to control. The procedure, abridged:
(§2)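 Transcriptional activity is expressed as a percentage after 10 μM compound, given alone for agonist mode or with 10 nM DHT for antagonist mode. Data are from triplicate experiments.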

The target of series [9] is T3, Androgen receptor (Mus musculus). The experiment in a line: Agonist activity at mouse androgen receptor at 10 uM after 24 hrs by cell-based luciferase reporter gene assay relative to control. In a few lines: as §2
Series [10] has as its target T2, Androgen receptor. The experiment in a line: Antagonist activity at mouse androgen receptor assessed as inhibition of transactivation after 24 hrs by cell-based luciferase reporter gene assay.
The subject of another series is LNCaP C4-2. The description is as §1. It counts as functional, cell-based.

As to `CCOc1ccc2c(c1)CCN(c1ccc(C(=O)Nc3cccc(C)n3)cn1)C2`, the inhibition result in series [1], in series [2] and in series [3] was “Active” throughout. In the series on PPC-1, the outcome was inactive. In addition, the IC50 in series [4] is 11800 nM; with LNCaP [5], 1470 nM; on Androgen receptor [10], 460 nM. Besides, the inhibition of growth at 10 µM in the series on LNCaP [6] stood at 80%. Moreover, at Androgen receptor [7], the Ki was more than 50000 nM. The Activity entry in the series on MEF is “Non-toxic”; in series [9] it was 3.9%. Also, the inhibition in series [8] came out at 95.1%.
For the compound `Cc1cccc(NC(=O)c2ccc(N3CCc4ccccc4C3)nc2)n1`, the inhibition entry in series [1] and in series [2] was “Active” each time. Further, the outcome in the series with PPC-1 was inactive. In addition, the “growth inhibition (GI)” value in the series on LNCaP C4-2 and in the series with LNCaP [6] was “Active” in each case. Also, the Ki on Androgen receptor [7] worked out at 1460 nM. For the same compound, the inhibition in series [8] is 89.9%. Besides, in series [9], the Activity turned out to be 3%. Further, the IC50 at Androgen receptor [10] was 4450 nM.
On to `COc1ccc2c(c1OC)CCN(c1ccc(C(=O)Nc3cccc(C)n3)cn1)C2`, for which the inhibition result in [1], in series [2] and in series [3] was “Active” throughout. Further, in the series on PPC-1, the outcome was inactive. Besides, the IC50 in series [4] stood at 2500 nM; in the series with LNCaP [5], 680 nM; at Androgen receptor [10], 990 nM. In addition, the inhibition of growth at 10 µM in the series on LNCaP [6] stood at 90%. Moreover, the Ki on Androgen receptor [7] is 25600 nM. Besides, the Activity entry with MEF is “Non-toxic”; in [9] it was 4.7%. Further, in series [8], the inhibition amounted to 95.6%.
